An excerpt weighted towards active compounds, which were near 9.4% of everything screened.
Beta apoptosis: beta cell apoptosis inhibition. INS-1E cytokine-induced death, ATP luminescence, 48 h; percent of positive-control rescue, neutral wells zero. protection from apoptosis, % (concentration not given with the values). 0.8% of 300,000 active. AID 435005;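 active = Every replicate reaches about 75%, or at least half do and their mean reaches it too, limit read from the data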;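 note: 0% = cytokine-treated negative control wells and 100% = positive control rescue; higher means more ATP so stronger rescue from cytokine killing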
T cruzi repl: blocks replication of Trypanosoma cruzi | 1.4% of 300,000 active | T. cruzi beta-gal in NIH3T3, luminescence, 90 h | AID 1885 | inhibition, % (concentration not given with the values);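 active = mean inhibition across valid replicates above about 55%, limit read from the data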;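 note: signal also drops with host cell toxicity which is not excluded here; 0% = plate median of DMSO wells and 100% = zero luminescence signal; higher percent means less beta-gal luminescence so fewer parasites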
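System: mouse NIH/3T3 fibroblasts infected with β-gal-expressing T. cruzi Tulahuen C4 / Input: NIH/3T3 cells, 5,000 per well / Buffer or medium: Low-serum DMEM with 2% FBS / Probe or stimulus: 5000 reporter trypomastigotes per well / Schedule: ≥90 h infection period, 3 h prior cell attachment / Measured by: GalScreen luminescence, 60 min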
Mdm2 MdmX PPI: disrupts the human Mdm2-MdmX interaction; O15151+Q00987; SaOS-2 split-luciferase Mdm2/MdmX complementation, luminescence; inhibition, % at 8 µM; 3% of 330,000 active; AID 485346;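 active = inhibition of at least 50% at 8 µM in the primary screen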
Target sequence (O15151 whole entry, looked up): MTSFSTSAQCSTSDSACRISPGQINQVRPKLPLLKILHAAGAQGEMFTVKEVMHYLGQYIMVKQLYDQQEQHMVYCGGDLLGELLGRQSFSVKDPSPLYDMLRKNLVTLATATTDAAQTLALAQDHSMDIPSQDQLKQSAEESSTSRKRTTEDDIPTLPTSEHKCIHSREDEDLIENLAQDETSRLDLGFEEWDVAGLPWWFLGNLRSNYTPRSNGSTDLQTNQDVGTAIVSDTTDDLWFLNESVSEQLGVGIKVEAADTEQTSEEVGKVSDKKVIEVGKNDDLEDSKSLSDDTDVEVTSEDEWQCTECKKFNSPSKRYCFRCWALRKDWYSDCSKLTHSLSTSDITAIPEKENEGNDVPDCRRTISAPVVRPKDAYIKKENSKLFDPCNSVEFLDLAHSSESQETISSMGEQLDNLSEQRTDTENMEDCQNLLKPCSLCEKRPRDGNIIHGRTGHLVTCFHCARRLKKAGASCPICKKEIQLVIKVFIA
Target sequence (Q00987 whole entry, looked up): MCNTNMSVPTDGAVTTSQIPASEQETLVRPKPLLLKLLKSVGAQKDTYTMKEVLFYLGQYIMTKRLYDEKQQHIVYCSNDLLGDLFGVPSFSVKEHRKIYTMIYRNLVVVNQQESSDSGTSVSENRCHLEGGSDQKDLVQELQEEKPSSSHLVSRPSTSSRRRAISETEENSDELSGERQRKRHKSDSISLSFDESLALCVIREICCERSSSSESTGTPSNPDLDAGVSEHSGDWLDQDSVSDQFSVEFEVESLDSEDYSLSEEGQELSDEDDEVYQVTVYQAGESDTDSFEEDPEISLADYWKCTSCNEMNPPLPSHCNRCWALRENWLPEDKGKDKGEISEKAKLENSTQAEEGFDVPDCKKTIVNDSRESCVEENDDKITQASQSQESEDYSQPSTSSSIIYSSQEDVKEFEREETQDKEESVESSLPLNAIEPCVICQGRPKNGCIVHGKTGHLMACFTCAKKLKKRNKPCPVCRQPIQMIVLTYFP
CSC inhib: blocks cancer stem cells; 1.1% of 300,000 active; inhibition, % at 7.5 µM; AID 2717; cancer stem cell-like cells viability, luminescence; in the data active = inhibition above about 75%; tested in HMLE shEcad cells
SKKanGAS inh: blocks kanamycin growth of S. pyogenes SKKanGAS strain; 1.3% of 300,000 active; BacTiter-Glo, 6 h; inhibition, % at 7.5 µM;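 active = mean replicate score, as percent of positive control median, at least 50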;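 note: strain carries kanamycin resistance gene driven by streptokinase promoter and grows in 40 µg/ml kanamycin; loss of luminescence reflects streptokinase promoter inhibition or plain growth inhibition; 0% = median of DMSO wells and 100% = positive control at its reference dose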
L major viab: inhibitors of Leishmania major promastigote growth; Leishmania major promastigotes, resazurin fluorescence viability; inhibition, % at 10 µM; 9% of 200,000 active; in the data active = inhibition above about 50%;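 note: promastigotes grown with compound for 44 hours at 28 °C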
Mdm2-MdmX conf: human Mdm2/MdmX binding inhibition, confirmed; shares compounds with Mdm2 MdmX PPI; luminescent assay; inhibition, % at 8 µM; 55% of 10,000 active; AID 489028; in the data active = inhibition above about 40%
Full FLuc ctr: counter-screen for Mdm2/MdmX inhibitors: full-length luciferase; shares compounds with Mdm2 MdmX PPI; SaOS-2 full-length luciferase counterscreen, luminescence; inhibition, % at 8 µM; 77% of 6,200 active;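 active = mean inhibition at 8 µM reaching about 37%, which flags the compound as non-specific, limit read from the data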;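 note: p53-null SaOS-2 cells with luciferase driven by a doxycycline-inducible promoter; compound on cells about two nights before reading with doxycycline added after day one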
Numbers without * were called inactive; x = no result given.

SMILES | Beta apoptosis | T cruzi repl | Mdm2 MdmX PPI | CSC inhib | SKKanGAS inh | L major viab | Mdm2-MdmX conf | others
CCOc1ccccc1NC(=O)Nc1ccc(CC#N)cc1 | -2.7 | 1.3 | 21.1 | 2.6 | 3.7 | x | x
CC1=CC(=Nc2c(C)n(C)n(-c3ccccc3)c2=O)C=C(C)C1=O | x | -34.7 | 77.4* | 12.3 | 4.2 | 72.1* | 26.3
O=c1cc(N2CCN(c3ccccc3)CC2)[nH]c(=O)n1C1CCCCC1 | -27.9 | -15.6 | 67.0* | 49.0 | -3.1 | 5.9 | 66.4* | Full FLuc ctr=55.9*
COc1cccc(NC(=O)CSc2nc3n[nH]c(C)c3c(=N)n2-c2cccc(OC)c2)c1 | 7.0 | 30.3 | 35.4 | -1.9 | 18.8 | 14.9 | x
CN1CCN(CC(=O)N2CCn3c4c(c5cc(C6CCCCC6)ccc53)CCCC42)CC1 (centres undefined) | 18.5 | 14.8 | 97.6* | 45.9 | x | 100.5* | 73.2* | Full FLuc ctr=52.4*
CN(C)c1ccc(/C=C2/C(=O)N(c3ccc([N+](=O)[O-])cc3)N=C2N2CCOCC2)cc1 | x | x | x | x | x | -5.3 | x
NC(=O)c1ccnc2c(O)cccc12 | -17.8 | x | -4.9 | -4.6 | x | x | x
CS(=O)(=O)c1ccc2nc(NC(=O)Nc3ccc(Cl)c(Cl)c3)sc2c1 | 33.4 | 14.4 | 54.4* | -0.3 | 1.9 | 0.9 | 9.2
COc1cc(/C=C2\CC/C(=C\c3cc(OC)c(O)c(OC)c3)C2=O)cc(OC)c1O | 88.9* | x | 96.9* | 85.5* | x | 57.8* | 62.1* | Full FLuc ctr=25.6
CC(C)(C)C(=O)N1CCC(O)(CS(=O)(=O)c2ccc(Cl)c(Cl)c2)CC1 | 1.0 | -12.7 | 3.3 | -14.9 | -1.6 | -9.0 | x
CCCCOC(=O)c1ccc(NC(=O)Nc2ccc(OC)c(OC)c2)cc1 | 2.9 | -18.3 | 5.4 | x | 2.1 | 1.2 | x
COc1cc(OC)cc(-c2c(-c3ccc(F)cc3)c3cc(-c4ccc(OC)nc4)ccc3n2C)c1 | 3.9 | x | 52.0* | x | x | x | 8.6
Cc1cc(C(=O)Nc2cc(C)n(Cc3ccc(Cl)cc3)n2)no1 | 2.6 | -32.7 | -18.6 | 7.0 | -3.9 | -5.8 | x
COc1ccc(S(=O)(=O)Nc2ccccc2C(=O)Nc2nc(-c3ccc(F)cc3)cs2)cc1OC | 45.5 | -9.3 | 74.2* | -10.5 | 35.6 | 52.8* | 66.2* | Full FLuc ctr=62.6*
Cc1cc(C)nc(NS(=O)(=O)c2ccc(N3C(=O)C4C5C=CC(C5)C4C3=O)cc2)n1 (centres undefined) | 7.7 | 2.3 | 8.4 | -8.5 | -3.9 | -5.3 | x
O=C(Cn1cnc2c(oc3nc4c(cc32)CCCC4)c1=O)Nc1ccccc1 | 4.7 | -3.8 | -8.9 | -3.4 | 10.0 | x | x
O=C(Nc1ccc(Cc2ccc(NC(=O)C3CC3)cc2)cc1)C1CC1 | 1.4 | -7.1 | 56.9* | 17.3 | 4.8 | -5.1 | 14.7
O=C(Cc1c(Cl)cccc1Cl)Nc1ccncc1Cl | 3.3 | -14.3 | 2.6 | 9.1 | 2.1 | x | x
Nc1nonc1-n1nnc(C(=O)N/N=C/c2ccc(OCc3ccc(F)cc3)cc2)c1COc1ccccc1 | 7.5 | 0.8 | 52.5* | 26.5 | 4.6 | x | 16.3
CCCCn1c(C23CC4CC(CC(C4)C2)C3)n[nH]c1=S | x | 15.9 | 4.7 | 12.6 | 19.7 | x | x
CSc1ccc(CN2CCC(CO)(CCOc3ccccc3)CC2)cc1 | x | -3.8 | 21.5 | 20.9 | -0.1 | x | x
COc1ccc(CNCCC(c2ccc(F)cc2)c2ccc(OC)cc2)cc1 (centres undefined) | 6.1 | 51.3 | 66.3* | 26.0 | -7.3 | 100.4* | 43.5* | Full FLuc ctr=81.8*
CCC1CCCCN1C(=O)c1ccc(OC2CCN(C(=O)C3CC3)CC2)cc1 (centres undefined) | -1.7 | -20.7 | 14.4 | -6.9 | 1.0 | 2.0 | x
CC(=O)c1ccc(N2CCC(c3cc(-c4ccc(Cl)cc4Cl)n[nH]3)CC2)c([N+](=O)[O-])c1 | 20.3 | 62.1* | 52.1* | 118.0* | 79.6* | 15.9 | 37.1
COc1ccc(-n2c(C)c(C(C)=O)c3cc(OC(C)=O)ccc32)cc1 | 7.9 | 5.1 | 81.9* | 10.0 | 19.3 | x | 86.2* | Full FLuc ctr=6.4

Screening data deposited in PubChem BioAssay by several laboratories.
